How the values were obtained:
[1] = target: T1, Sodium-dependent dopamine transporter (Rattus norvegicus, UniProt P23977); experiment: Binding affinity at the dopamine transporter using [125I]RTI-55 in rat caudate membranes.; format: cell membranes
In short: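 [125I]RTI-55 at 0.01 nM (SA 2200 Ci/mmol). […] Incubated in triplicate 18–24 h at 4 °C to equilibrium. Filtered over PEI-presoaked GF/B filters. Eight-point inhibition curves spanning 90% to 10% of control. IC50 reported.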

[2] = target: T2, Sodium-dependent serotonin transporter (Rattus norvegicus, UniProt P31652); experiment: Binding affinity at the serotonin transporter using [125I]RTI-55 in rat caudate membranes.; format: cell membranes
T2 sequence (P31652 whole entry): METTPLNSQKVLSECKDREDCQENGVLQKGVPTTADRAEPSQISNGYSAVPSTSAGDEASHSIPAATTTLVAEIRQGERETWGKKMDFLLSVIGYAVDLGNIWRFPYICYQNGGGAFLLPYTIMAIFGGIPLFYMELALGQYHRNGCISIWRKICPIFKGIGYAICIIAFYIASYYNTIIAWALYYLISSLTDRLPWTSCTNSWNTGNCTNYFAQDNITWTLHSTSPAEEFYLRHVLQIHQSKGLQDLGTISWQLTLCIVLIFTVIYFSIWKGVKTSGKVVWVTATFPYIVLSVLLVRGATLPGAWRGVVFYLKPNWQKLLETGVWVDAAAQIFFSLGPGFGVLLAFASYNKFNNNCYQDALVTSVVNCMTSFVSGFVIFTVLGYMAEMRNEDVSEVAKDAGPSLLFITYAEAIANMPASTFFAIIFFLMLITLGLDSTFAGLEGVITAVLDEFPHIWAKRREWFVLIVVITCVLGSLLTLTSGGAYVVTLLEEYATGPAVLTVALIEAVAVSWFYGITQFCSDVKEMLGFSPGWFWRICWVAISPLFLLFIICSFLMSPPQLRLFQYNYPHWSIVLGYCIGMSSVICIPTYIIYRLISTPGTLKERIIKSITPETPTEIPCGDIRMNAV
In short: (§1)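 Triplicate incubation 18–24 h at 4 °C, then filtration over PEI-presoaked GF/B filters. Eight-point inhibition curves (90–10% of control) give the IC50.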

[3] = target: T3, Monoamine transporters; serotonin & dopamine (Rattus norvegicus) (UniProt P31652+P23977); experiment: Ratio of reuptake inhibition of 5-HT with respect to DA; format: functional
T3 sequence (P23977 whole entry, looked up): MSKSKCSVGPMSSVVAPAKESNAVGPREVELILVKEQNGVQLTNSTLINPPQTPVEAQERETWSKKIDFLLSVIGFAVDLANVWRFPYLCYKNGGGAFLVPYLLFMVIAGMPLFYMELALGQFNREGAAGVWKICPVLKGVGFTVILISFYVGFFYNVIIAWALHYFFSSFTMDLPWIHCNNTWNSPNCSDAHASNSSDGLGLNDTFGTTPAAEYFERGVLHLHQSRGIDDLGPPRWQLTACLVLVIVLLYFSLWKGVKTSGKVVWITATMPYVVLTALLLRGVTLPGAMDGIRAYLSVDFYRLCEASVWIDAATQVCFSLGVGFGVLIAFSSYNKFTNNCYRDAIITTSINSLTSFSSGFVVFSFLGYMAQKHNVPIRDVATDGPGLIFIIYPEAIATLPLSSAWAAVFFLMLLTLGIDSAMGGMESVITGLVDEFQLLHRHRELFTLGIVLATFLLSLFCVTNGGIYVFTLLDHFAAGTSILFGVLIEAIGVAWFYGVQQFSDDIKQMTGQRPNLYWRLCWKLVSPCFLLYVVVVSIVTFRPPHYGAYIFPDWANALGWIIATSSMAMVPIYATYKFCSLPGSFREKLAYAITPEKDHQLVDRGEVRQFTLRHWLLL
T3 sequence (P31652 whole entry, looked up): as the sequence (P31652 whole entry) above

[4] = target: Sodium-dependent dopamine transporter (Rattus norvegicus) (UniProt P23977); experiment: Ratio of reuptake inhibition on DA with respect to binding affinity of DA; format: functional
Chain of Sodium-dependent dopamine transporter (Rattus norvegicus) (P23977 whole entry): as the sequence (P23977 whole entry, looked up) above

[5] = target: T3, Monoamine transporters; serotonin & dopamine (Rattus norvegicus); experiment: Ratio of binding affinity on SERT with respect to DA; format: protein assay
[6] = target: T1, Sodium-dependent dopamine transporter; experiment: Reuptake inhibition at the dopamine transporter labeled with radioligand [3H]dopamine on synaptosomes obtained from rat caudate.; format: functional, subcellular, Brain
In short: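 Rat caudate synaptosomes (10% sucrose homogenate, 1000g supernatant). [3H]DA at 5 nM final in Krebs-phosphate buffer pH 7.4 with ascorbic acid and 50 μM pargyline. Incubated 15 min at 25 °C. Nonspecific uptake defined with 1 μM GBR 12909. Filtered over GF/B filters and counted. IC50 reported.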

[7] = target: T1, Sodium-dependent dopamine transporter; experiment: Binding affinity was determined at the dopamine transporter labeled with radioligand [125 I] RTI-55 in nonstandard conditions
In short: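 Run on rat caudate synaptosomes in Krebs-phosphate buffer with 1 mg/mL BSA. Drug preincubated 60 min at 25 °C, then 10 pM [125I]RTI-55 added for 20 min at 25 °C. Filtered over PEI-presoaked GF/B filters. Nonspecific binding defined with 1 μM GBR 12909. Mean ± SD of three independent experiments.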

[8] = target: T1, Sodium-dependent dopamine transporter; experiment: Reuptake inhibition was determined at the dopamine transporter labeled with radioligand [3H]dopamine in nonstandard conditions on brain membranes obtained from rat; format: functional, Membrane
In short: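 Synaptosomes preincubated with drug 60 min at 25 °C in Krebs-phosphate buffer with 1 mg/mL BSA. 5 nM [3H]DA then added for 20 min at 25 °C. Nonspecific uptake defined with 1 μM GBR 12909. Stopped by filtration. Mean ± SD of three independent experiments.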

[9] = target: T2, Sodium-dependent serotonin transporter; experiment: Binding affinity was determined at the Serotonin transporter labeled with radioligand [125 I] RTI-55; in short: as §1
[10] = target: T1, Sodium-dependent dopamine transporter; experiment: Binding affinity was determined at the dopamine transporter labeled with radioligand [125 I] RTI-55
In short: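 Incubated in triplicate 18–24 h at 4 °C to equilibrium. Filtered over PEI-presoaked GF/B filters. Eight-point inhibition curves spanning 90% to 10% of control. IC50 reported.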

[11] = Sigma receptor binding was determined by labeling with radioligand [3H](+)-pentazocine on frozen membranes obtained from frozen guinea pig brain

T1 sequence (P23977 whole entry): as the sequence (P23977 whole entry, looked up) above

| SMILES | IC50 [1] | IC50 [2] | Ratio [3] | Ratio [4] | Ratio [5] | IC50 [6] | IC50 [7] | IC50 [8] | IC50 [9] | IC50 [10] | IC50 [11] |
| --- | --- | --- | --- | --- | --- | --- | --- | --- | --- | --- | --- |
| c1ccc(C(OCCN2CCN(Cc3ccc4ccccc4n3)CC2)c2ccccc2)cc1 | 199 nM | 1990 nM | 21 | 1 | 10 | 192 nM |  |  |  |  |  |
| Fc1ccc(C(OCCN2CCN(Cc3cc4ccccc4o3)CC2)c2ccc(F)cc2)cc1 | 6.4 nM | 286 nM | 41 | 2.9 | 45 | 18.6 nM | 17.8 nM | 12.3 nM |  |  |  |
| Fc1ccc(C(OCCN2CCN(CCCc3cccs3)CC2)c2ccc(F)cc2)cc1 |  |  | 55 | 1.8 | 32 | 6.1 nM |  |  | 105 nM | 3.3 nM |  |
| C(=C\c1ccco1)/CN1CCN(CCOC(c2ccccc2)c2ccccc2)CC1 | 5 nM | 1840 nM | 281 | 1.9 | 367 | 9.6 nM |  |  |  |  |  |
| c1ccc(CCCN2CCN(CCOC(c3ccccc3)c3ccccc3)CC2)cc1 |  |  |  |  |  |  |  |  |  |  | 17 nM |
| c1ccc(C(OCCN2CCN(Cc3cc4ccccc4o3)CC2)c2ccccc2)cc1 | 17 nM | 1890 nM | 136 | 1.3 | 110 | 22 nM | 43.6 nM | 31 nM |  |  |  |
| Fc1ccc(C(OCCN2CCN(C/C=C/c3cccnc3)CC2)c2ccc(F)cc2)cc1 |  |  | 46 | 1.1 | 25 | 14.5 nM |  |  | 334 nM | 13.6 nM |  |
| c1ccc(C(OCCN2CCN(CCCc3cccnc3)CC2)c2ccccc2)cc1 | 78 nM | 2420 nM | 53 | 0.9 | 31 | 70 nM |  |  |  |  |  |
| c1ccc(C(OCCN2CCN(Cc3cc4ccccc4[nH]3)CC2)c2ccccc2)cc1 | 1.1 nM | 668 nM | 241 | 8 | 619 | 8.8 nM | 2.19 nM | 2.62 nM |  |  |  |
| Fc1ccc(C(OCCN2CCN(Cc3cc4ccccc4[nH]3)CC2)c2ccc(F)cc2)cc1 | 0.7 nM | 119 nM | 39 | 18.6 | 163 | 13 nM | 2.94 nM | 1.86 nM |  |  |  |
| Fc1ccc(C(OCCN2CCN(Cc3ccc4ccccc4c3)CC2)c2ccc(F)cc2)cc1 | 8 nM | 312 nM | 20 | 3.8 | 39 | 30 nM |  |  |  |  |  |
| Fc1ccc(C(OCCN2CCN(CCCc3cccnc3)CC2)c2ccc(F)cc2)cc1 |  |  | 321 | 1.3 | 175 | 20 nM |  |  | 2800 nM | 16 nM |  |
| Fc1ccc(C(OCCN2CCN(Cc3cc4ccccc4s3)CC2)c2ccc(F)cc2)cc1 | 4.1 nM | 495 nM | 36 | 8.3 | 121 | 34 nM |  |  |  |  |  |
| c1ccc(C(OCCN2CCN(Cc3ccc4ncccc4c3)CC2)c2ccccc2)cc1 | 190 nM | 845 nM | 12 | 0.7 | 4 | 140 nM |  |  |  |  |  |
| c1ccc(C(OCCN2CCN(CCCc3nc4ccccc4[nH]3)CC2)c2ccccc2)cc1 | 23 nM | 309 nM | 39 | 0.7 | 13 | 17 nM |  |  |  |  |  |
| C(=C\c1cccs1)/CN1CCN(CCOC(c2ccccc2)c2ccccc2)CC1 | 6.4 nM | 1170 nM | 200 | 1.6 | 184 | 10 nM |  |  |  |  |  |

| SMILES | IC50 [1] | IC50 [2] | Ratio [3] | Ratio [4] | Ratio [5] | IC50 [6] | IC50 [7] | IC50 [8] | IC50 [9] | IC50 [10] | IC50 [11] |
| --- | --- | --- | --- | --- | --- | --- | --- | --- | --- | --- | --- |
| c1ccc(C(OCCN2CCN(Cc3cnc4ccccc4c3)CC2)c2ccccc2)cc1 | 72 nM | 1160 nM | 27 | 1.5 | 16 | 111 nM |  |  |  |  |  |
| Fc1ccc(C(OCCN2CCN(C/C=C/c3cccs3)CC2)c2ccc(F)cc2)cc1 |  |  | 29 | 5.9 | 40 | 13 nM |  |  | 88 nM | 2.2 nM |  |
| c1ccc(C(OCCN2CCN(Cc3cccc4ccccc34)CC2)c2ccccc2)cc1 | 114 nM | 336 nM | < 1 | 3.6 | 3 | 406 nM |  |  |  |  |  |
| Fc1ccc(C(OCCN2CCN(Cc3ccc4ccccc4n3)CC2)c2ccc(F)cc2)cc1 | 56 nM | 51 nM | 3 | 1.9 | < 1 | 106 nM |  |  |  |  |  |
| Fc1ccc(C(OCCN2CCN(CCCc3ccco3)CC2)c2ccc(F)cc2)cc1 |  |  | 52 | 1.3 | 35 | 7.9 nM |  |  | 204 nM | 5.9 nM |  |
| c1ccc(C(OCCN2CCN(CCCc3ccco3)CC2)c2ccccc2)cc1 | 6.5 nM | 1520 nM | 300 | 1.3 | 234 | 8.5 nM |  |  |  |  |  |
| Fc1ccc(C(OCCN2CCN(Cc3cccc4ccccc34)CC2)c2ccc(F)cc2)cc1 | 31 nM | 243 nM | < 1 | 10.1 | 8 | 312 nM |  |  |  |  |  |
| c1ccc(C(OCCN2CCN(CCCc3cccs3)CC2)c2ccccc2)cc1 | 5.2 nM | 842 nM | 205 | 1.9 | 162 | 9.7 nM |  |  |  |  |  |
| Fc1ccc(C(OCCN2CCN(Cc3nc4ccccc4[nH]3)CC2)c2ccc(F)cc2)cc1 | 15 nM | 256 nM | 40 | 1.3 | 17 | 20 nM |  |  |  |  |  |
| Fc1ccc(C(OCCN2CCN(Cc3ccc4ncccc4c3)CC2)c2ccc(F)cc2)cc1 | 62 nM | 551 nM |  | 1.2 | 9 |  |  |  |  |  |  |
| Fc1ccc(C(OCCN2CCN(C/C=C/c3ccco3)CC2)c2ccc(F)cc2)cc1 |  |  | 61 | 4 | 62 | 7.2 nM |  |  | 109 nM |  |  |
| C(=C\c1cccnc1)/CN1CCN(CCOC(c2ccccc2)c2ccccc2)CC1 | 44 nM | 2760 nM | 57 | 1.5 | 61 | 64 nM |  |  |  |  |  |
| Fc1ccc(C(OCCN2CCN(Cc3cnc4ccccc4c3)CC2)c2ccc(F)cc2)cc1 | 16 nM | 485 nM | 12 | 4.6 | 30 | 74 nM |  |  |  |  |  |
| c1ccc(C(OCCN2CCN(Cc3cc4ccccc4s3)CC2)c2ccccc2)cc1 | 18 nM | 2420 nM | 184 | 1.1 | 131 | 19 nM |  |  |  |  |  |
| c1ccc(C(OCCN2CCN(Cc3nc4ccccc4[nH]3)CC2)c2ccccc2)cc1 | 46 nM | 1880 nM | 110 | 0.8 | 41 | 37 nM |  |  |  |  |  |
| Fc1ccc(C(OCCN2CCN(CCCc3nc4ccccc4[nH]3)CC2)c2ccc(F)cc2)cc1 | 2.5 nM | 28 nM | 9 | 3.2 | 11 | 8.1 nM |  |  |  |  |  |

Source: ChEMBL document CHEMBL1129953, “Heteroaromatic analogs of 1-[2-(diphenylmethoxy)ethyl]- and 1-[2-[bis(4-fluorophenyl)methoxy]ethyl]-4-(3-phenylpropyl)piperazines (GBR 12935 and GBR 12909) as high-affinity dopamine reuptake inhibitors” (J Med Chem, 1997)
